Read-outs that look alike come from different tables or passages of the source.
What was measured:
[1] = system: Panc-1, MDA-MB-231, MCF-7 and HCT116 cells; format: cell-based; conditions: 48 h, read-out: IC50s against all the cell lines tested (Panc-1, MDA-MB-231, MCF-7, HCT116)
UACC903 melanoma cells = assay: Live/Dead assay, UACC903 cells; format: cell-based, human
Procedure, shortened: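 2 × 10^5 cells incubated with test compound (25 and 50 μM) for 24 h at 37 °C. Cells then stained with 5 μM ethidium homodimer plus 5 μM calcein-AM for 30 min at 37 °C. Imaged by fluorescence microscopy: green esterase-retained calcein marks live cells, red marks membrane-damaged dead cells. Percentage of dead cells quantified from images.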

[2] = system: PARP, Bcl-2, Bcl-xL, Survivin in CHL-1 and UACC903 melanoma cells; assay: Western blot of survival and apoptosis proteins; format: cell-based, human; conditions: CHL-1 and UACC903, 24 h
Procedure, shortened: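 CHL-1 and UACC903 cells (2 × 10^6) treated with test compound at set concentrations for 24 h. Whole-cell lysates resolved by SDS-PAGE and transferred to PVDF. Blots probed for PARP, […], survivin and Bcl-xL, with β-actin as loading control, and detected by enhanced chemiluminescence.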

UACC903 cells = assay: Annexin V and Caspase 3/7 activity assays; format: cell-based, human; conditions: UACC903, 24 h; for cells positive for Annexin V, Caspase 3/7 activity and 7-AAD: concentration not stated at place (25 and 50 μM tested)
Procedure, shortened: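 UACC903 cells exposed to test compound at 25 and 50 μM for 24 h. Floating and adherent cells analysed on a Muse cell analyzer using two kits. The Annexin V/7-AAD kit sorts cells into live, early apoptotic (Annexin V+/7-AAD−), late apoptotic (double positive) and necrotic (7-AAD only) quadrants. The caspase-3/7 kit uses NucView, a DEVD-linked DNA dye released by active caspase 3/7, plus 7-AAD as dead-cell marker.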

[3] = system: CHL-1 and UACC 903 melanoma cells; assay: MTT cell viability assay, values stated jointly for CHL-1 and UACC 903; format: cell-based; conditions: Homo sapiens, read-out: IC50, CHL-1 and UACC 903 stated jointly in text
Procedure, shortened: (§1)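 Cells kept in DMEM with 10% FBS and penicillin/streptomycin at 37 °C. Seeded at 3,000 cells/well and treated in triplicate with a test compound series (0.5–25 μM for 48 h; 72 h exposure also run for CHL-1/UACC 903). MTT (5 mg/mL stock in PBS) added for 3 h at 37 °C, formazan dissolved in DMSO, absorbance read at 570 nm with 630 nm background subtracted. IC50 from non-linear curve fits.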

[4] = system: cancer cell lines (UACC903, MCF-7 and MDA-MB-231); assay: MTT cell viability at 25 μM, values stated jointly for cancer cell lines; format: cell-based; conditions: 48 h, read-out: cell viability of cancer cell lines
[5] = system: 1205Lu and A375M cell lines; assay: MTT cell viability assay, values stated jointly for 1205Lu and A375M; format: cell-based; conditions: Homo sapiens, 48 h, read-out: IC50, 1205Lu and A375M stated jointly in text
Procedure, shortened: as §1

[6] = system: MCF10A, the human breast epithelial cell line; assay: MTT cell viability assay, normal MCF10A cells; format: cell-based; conditions: 25 μM, 48 h
[7] = system: UACC 903 (BRAF-mutant) melanoma cells; assay: MTT cell viability assay, UACC 903 melanoma cells; format: cell-based; conditions: Homo sapiens, UACC-903, 72 h, read-out: Melanoma cells IC50 (μM) UACC 903
[8] = system: CHL-1 (BRAF wild-type) melanoma cells; assay: MTT cell viability assay, CHL-1 melanoma cells; format: cell-based; conditions: Homo sapiens, CHL-1, 72 h, read-out: Melanoma cells IC50 (μM) CHL-1

| SMILES | IC50 [1] | cell death in Live/Dead assay, human melanoma cells (UACC903 melanoma cells; 25 μM concentration, cell line not specified at place) | PARP cleavage (Western blot) [2] | levels of anti-apoptotic proteins Bcl-2, Bcl-xL and Survivin (Western blot) [2] | necrotic death (cells only positive for 7-AAD) (UACC903 cells) | cells positive for Annexin V, Caspase 3/7 activity and 7-AAD (UACC903 cells) | IC50 ([3]; 48 h) | IC50 ([3]; 72 h) | viability at 25 µM [4] | IC50 [5] | potency towards melanoma cells (UACC903) as compared to normal MCF10A cells [6] | IC50 [7] | IC50 [8] | cell death in Live/Dead assay, UACC903 (UACC903 melanoma cells; 25 μM, 24 h) |
| --- | --- | --- | --- | --- | --- | --- | --- | --- | --- | --- | --- | --- | --- | --- |
| O=C1NC(=S)NC(=O)C1=C/C=C/c1cccc2ccccc12 [Compound 2d, 5-(3-Naphthalen-1-yl-allylidene)-2-thioxo-dihydro-pyrimidine-4,6-dione] | 3.6 to 7.9 µM |  |  |  |  |  |  |  |  |  |  |  |  |  |
| O=C1NC(=S)NC(=O)C1=C/C=C/c1cccs1 [Compound 2b, 5-(3-Thiophen-2-yl-allylidene)-2-thioxo-dihydro-pyrimidine-4,6-dione] |  | 65–70% | induced PARP cleavage | reduced the levels of anti-apoptotic proteins Bcl-2, Bcl-xL and Survivin in a dose-dependent manner | not detected | More than 70% | 6.5 to 8.1 µM | 3.8 to 4 µM | 20 to 30% | 10.6 to 14.8 µM | three-fold more potent |  |  |  |
| CCCS(=O)(=O)Nc1ccc(F)c(C(=O)c2c[nH]c3ncc(-c4ccc(Cl)cc4)cc23)c1F [PLX-4032, vemurafenib] |  |  |  |  |  |  |  |  |  |  |  | 3.6 ± 1.1 µM | 13.7 ± 1.7 µM |  |
| O=C1NC(=S)N(c2ccccc2)C(=O)/C1=C/C=C/c1cccs1 [Compound 8b, 1-Phenyl-5-(3-thiophen-2-yl-allylidene)-2-thioxo-dihydro-pyrimidine-4,6-dione] |  |  | induced PARP cleavage | reduced the levels of anti-apoptotic proteins Bcl-2, Bcl-xL and Survivin in a dose-dependent manner | not detected | More than 70% | 6.5 to 8.1 µM | 3.8 to 4 µM | 20 to 30% | 10.6 to 14.8 µM | three-fold more potent |  |  | 25% |

From article PMC5736457 (European journal of medicinal chemistry, 2017)
